From ChEMBL document CHEMBL4619720, “Synthesis and biological evaluation of new antioxidant and antiproliferative chalcogenobiotin derivatives for bladder carcinoma treatment” (Bioorg Med Chem, 2020)
Calls of active or inactive are those of the source. No cut-off for these calls is given here.

Tests used:
[1] = Antioxidant activity assessed as half life of GPx-like activity to decompose hydrogen peroxide at 55 uM measured for 20 mins by spectrophotometer method
5637 [2] = test: Antiproliferative activity against human 5637 cells assessed as inhibition of cell growth at 0.4 uM to 50 uM after 48 hrs by MTT assay; type: functional, cell-based
Summary of the method: (§1)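 Human bladder carcinoma 5637 cells, grown in DMEM with 10% FBS at 37 °C under 5% CO2, were seeded at 2 × 10^4 cells/well and cultured 24 h. Medium was then replaced with compound in DMEM/FBS, DMSO ≤0.5%, for 24 or 48 h. MTT was added for 3 h, formazan dissolved in DMSO, and OD read at 492 nm. Inhibition % = [1 − Abs treated/Abs control] × 100; three independent experiments.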

5637 [3] = test: Antiproliferative activity against human 5637 cells assessed as inhibition of cell growth at 0.4 uM to 50 uM after 24 hrs by MTT assay; type: functional, cell-based
Summary of the method: as §1

[4] = Cytotoxicity against CHOK1 cells assessed as inhibition of cell growth at 12.5 uM after 24 hrs by MTT assay relative to control; type: cell-based, Cricetulus griseus; conditions: chinese hamster, CHO-K1 cells
Summary of the method: (§2)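 CHO-K1 cells exposed to 0.4–50 µM for 24 and 48 h, then MTT reduction assay. Growth inhibition relative to control; IC50 by nonlinear regression; three independent experiments.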

[5] = Toxicity in Swiss mouse assessed as effect on alkaline phosphatase activity at 100 umol/kg, sc administration and measured for 7 days; type: organism-based; conditions: in vivo, 168 h
Summary of the method: (§3)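 Adult male Swiss mice (25–30 g), n = 4 per group, given a single subcutaneous dose of 100 µmol/kg or DMSO 1 mL/kg. Monitored by closed-circuit TV for 168 h, with body weight, food and water intake recorded daily. Killed by decapitation at day 7; blood urea, creatinine, AST, ALT and alkaline phosphatase measured.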

[6] = Toxicity in Swiss mouse assessed as effect on alanine aminotransferase level at 100 umol/kg, sc administration and measured for 7 days; type: organism-based; conditions: in vivo, 168 h
Summary of the method: as §3

[7] = Toxicity in Swiss mouse assessed as increase in aspartate aminotransferase level in plasma at 100 umol/kg, sc administration and measured for 7 days; type: organism-based; conditions: in vivo, 168 h
Summary of the method: as §3

[8] = Toxicity in Swiss mouse assessed as creatinine level in plasma at 100 umol/kg, sc administration and measured for 7 days; type: organism-based; conditions: in vivo, 168 h
Summary of the method: as §3

[9] = Toxicity in Swiss mouse assessed as survival rate at 100 umol/kg, sc administration and measured for 7 days; type: organism-based; conditions: in vivo, 168 h
Summary of the method: as §3

[10] = Toxicity in Swiss mouse assessed as urea level in plasma at 100 umol/kg, sc administration and measured for 7 days; type: organism-based; conditions: in vivo, 168 h
Summary of the method: as §3

[11] = Cytotoxicity against human leukocytes assessed as reduction in cell viability at 100 uM after 3 hrs by Trypan blue exclusion assay
Summary of the method: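 Leukocytes isolated from heparinized venous blood of healthy donors, 2 × 10^6/mL. Incubated 3 h in Hank's buffer with 10% human plasma containing DMSO (0.5%), compounds (100 µM) or t-butyl hydroperoxide (1 mM) as positive control. Three independent experiments.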

CHO-K1 [12] = test: Cytotoxicity against CHOK1 cells assessed as inhibition of cell growth after 48 hrs by MTT assay relative to control; type: cell-based; conditions: Cricetulus griseus, CHO-K1, 48 h
Summary of the method: as §2

CHO-K1 [13] = test: Cytotoxicity against CHOK1 cells assessed as inhibition of cell growth after 24 hrs by MTT assay relative to control; type: cell-based; conditions: Cricetulus griseus, CHO-K1, 24 h
Summary of the method: as §2

5637 [14] = test: Cell cycle arrest in human 5637 cells assessed as accumulation at S-phase at 12.5 uM after 24 hrs by propidium-iodide staining based flow cytometry; type: functional
Summary of the method: (§4)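 5637 cells treated 24 h at 12.5 µM alongside untreated controls. DNA content measured by propidium iodide staining and flow cytometry. Triplicate treatments; analysis by two-way ANOVA with t-tests, p < 0.05.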

5637 [15] = test: Antiproliferative activity against human 5637 cells assessed as inhibition of cell growth at 0.4 uM to 50 uM by MTT assay; type: functional, cell-based; conditions: TDE = time-dependent effect
Summary of the method: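 5637 bladder carcinoma cells in DMEM/10% FBS at 37 °C, 5% CO2, log phase, seeded 2 × 10^4 per well for 24 h. Compound exposure 0.4–50 µM for 24 or 48 h, DMSO ≤0.5%. MTT (5 mg/mL in PBS) 3 h at 37 °C, formazan dissolved in DMSO, read at 492 nm. Inhibition % = [1 − Abs treated/Abs control] × 100; IC50 by nonlinear regression; three independent experiments.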

[16] = Antioxidant activity assessed as GPx-like activity to decompose hydrogen peroxide at 450 uM measured for 20 mins by spectrophotometer method; type: functional
Summary of the method: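 GPx-mimic assay with thiophenol replacing glutathione. Ethanol, thiophenol 2.5 mM and compound (final 0–450 µM; t1/2 also taken at 55 µM) or DMSO blank, started with H2O2 2.3 mM. […] followed at 305 nm for 20 min. Ebselen and diphenyl diselenide at 55 µM as references; three independent experiments.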

[17] = Antioxidant activity assessed as inhibition of Fe(II)-induced lipid peroxidation after 30 mins by TBARS assay; type: functional
Summary of the method: (§5)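 Lipid peroxidation system: phosphatidylcholine 0.4 mg, FeSO4 55 µM, Tris-HCl pH 7.4 and compound (final 0–200 µM), 30 min at 37 °C. Then acetic acid buffer pH 3.4 plus 0.22% thiobarbituric acid, 1 h at 100 °C, n-butanol extraction of pink chromogen. IC50 from concentration curves; α-tocopherol and diphenyl diselenide as references; three independent experiments.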

[18] = Antioxidant activity assessed as half life of DPPH radical scavenging activity at 500 uM for 180 mins measured every 30 mins relative to control; type: functional
Summary of the method: (§6)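 Test compounds mixed with 0.3 mM DPPH in ethanol; single-point screen at 1 mM, time course at final 500 µM. Absorbance at 518 nm read every 30 min over 180 min. Positive controls were BHT (final 500 µM) and diphenyl diselenide (final 2 mM); t1/2 is the time to scavenge 50% of DPPH. DMSO vehicle; three independent experiments.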

[19] = Antioxidant activity assessed as inhibition of Fe(II)-induced lipid peroxidation at 200 uM after 30 mins by TBARS assay; type: functional
Summary of the method: as §5

[20] = Antioxidant activity assessed as DPPH radical scavenging activity at 1 mM for 180 mins measured every 30 mins relative to control; type: functional
Summary of the method: as §6

5637 [21] = test: cells; conditions: Homo sapiens, 5637, 48 h
5637 [22] = test: cells; conditions: Homo sapiens, 5637, 24 h
[23] = Cytotoxicity against human leukocytes assessed as reduction in cell viability at 1 mM after 3 hrs by Trypan blue exclusion assay; conditions: 1000 µM
5637 [24] = test: Cell cycle arrest in human 5637 cells assessed as accumulation at G2/M phase at 12.5 uM after 24 hrs by propidium-iodide staining based flow cytometry; type: functional
Summary of the method: as §4

CHO-K1 [25] = test: Cytotoxicity against CHOK1 cells assessed as inhibition of cell growth at 0.4 uM to 50 uM after 48 hrs by MTT assay; type: cell-based, Cricetulus griseus; conditions: chinese hamster, cho-k1, 48 h
Summary of the method: as §2

CHO-K1 [26] = test: Cytotoxicity against CHOK1 cells assessed as inhibition of cell growth at 0.4 uM to 50 uM after 24 hrs by MTT assay; type: cell-based, Cricetulus griseus; conditions: chinese hamster, cho-k1, 24 h
Summary of the method: as §2

O=c1c2ccccc2[se]n1-c1ccccc1
T1/2 [1]: 56 min

O=C1N[C@H]2[C@H](CS[C@H]2CCCCC(=O)OCCCC[Se]c2ccc(Cl)cc2)N1
inhibition 5637 [2]: inactive | inhibition 5637 [3]: inactive

CCCCCCC[Te]c1ccccc1
inhibition at 24 h, 12.5 µM [4]: 50%

O=C1N[C@H]2[C@H](CS[C@H]2CCCCC(=O)OCCCC[Te]c2ccccc2)N1
Activity [5]: Non-Toxic | Activity [6]: Non-Toxic | Activity [7]: Toxic | Activity [8]: Non-Toxic | Activity [9]: Non-Toxic | Activity [10]: Non-Toxic | Activity [11]: Non-Toxic | IC50 (CHO-K1 [12]): 34.2 µM | IC50 (CHO-K1 [13]): 70 µM | Activity 5637 [14]: Active | inhibition 5637 [15]: Tde | Activity [16]: Active | IC50 [17]: 5 µM | T1/2 [18]: 18 min | inhibition [19]: Active | Activity [20]: 50% | IC50 5637 [21]: 4.73 µM | IC50 5637 [22]: 5.8 µM | T1/2 [1]: 15.8 min

Cc1cc(C(C)(C)C)c(O)c(C(C)(C)C)c1
T1/2 [18]: 20.7 min

CC(C)(C)OO [TERT-BUTYL HYDROPEROXIDE]
Activity [23]: Toxic

c1ccc([Se][Se]c2ccccc2)cc1
Activity [16]: Active | IC50 [17]: 248 µM | T1/2 [18]: > 180 min | inhibition [19]: Active | T1/2 [1]: 120 min

COc1ccc([Se]CCCCOC(=O)CCCC[C@@H]2SC[C@@H]3NC(=O)N[C@@H]32)cc1
inhibition 5637 [2]: inactive | inhibition 5637 [3]: inactive

O=C1N[C@H]2[C@H](CS[C@H]2CCCCC(=O)OCCCCC[Te]c2ccccc2)N1
Activity [11]: Non-Toxic | Activity 5637 [24]: Active | inhibition 5637 [15]: Tde | Activity [16]: Active | IC50 [17]: 1.33 µM | T1/2 [18]: 23 min | inhibition [19]: Active | Activity [20]: 50% | IC50 5637 [21]: 6.71 µM | IC50 5637 [22]: 7.63 µM | T1/2 [1]: 38.9 min

Cc1c(C)c2c(c(C)c1O)CC[C@@](C)(CCC[C@H](C)CCC[C@H](C)CCCC(C)C)O2 [ALPHA-TOCOPHEROL]
IC50 [17]: 60.3 µM | inhibition [19]: Active

O=C1N[C@H]2[C@H](CS[C@H]2CCCCC(=O)OCCCC[Se]c2ccccc2)N1
inhibition 5637 [2]: inactive | inhibition 5637 [3]: inactive

Cc1ccc([Se]CCCCOC(=O)CCCC[C@@H]2SC[C@@H]3NC(=O)N[C@@H]32)cc1
inhibition 5637 [2]: inactive | inhibition 5637 [3]: inactive

O=C(O)CCCC[C@@H]1SC[C@@H]2NC(=O)N[C@@H]21 [BIOTIN]
Activity (CHO-K1 [25]): Non-Toxic | Activity (CHO-K1 [26]): Non-Toxic | inhibition 5637 [2]: inactive | inhibition 5637 [3]: inactive
